Experimental data as given in ChEMBL document CHEMBL1255289, “In vitro antifungal activities of isavuconazole (BAL4815), voriconazole, and fluconazole against 1,007 isolates of zygomycete, Candida, Aspergillus, Fusarium, and Scedosporium species” (2008).
In brackets after ≈: the same amount, converted by molar mass.

Legend:
Format in all cases: functional
Candida albicans = test: Antifungal activity against Candida albicans isolates after 48 hrs by CLSI M27-A2 procedure based assay; details: Candida albicans, 48 h
How it was run: (§1)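 Candida isolates tested by CLSI M27-A2 broth microdilution at final 0.015–16 µg/ml, or 0.125–128 µg/ml for the comparator azole. Incubation was at 35°C with a visual read at 48 h. MIC-2 was the lowest concentration giving a prominent turbidity drop, about 50% growth inhibition.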

Pichia kudriavzevii = test: Antifungal activity against Candida krusei isolates after 48 hrs by CLSI M27-A2 procedure based assay; how it was run: as §1
Nakaseomyces glabratus = test: Antifungal activity against Candida glabrata isolates after 48 hrs by CLSI M27-A2 procedure based assay; details: Nakaseomyces glabratus, 48 h; how it was run: as §1
Candida parapsilosis = test: Antifungal activity against Candida parapsilosis isolates after 48 hrs by CLSI M27-A2 procedure based assay; details: Lodderomyces parapsilosis, 48 h; how it was run: as §1
Candida = test: Antifungal activity against Candida sp. isolates after 48 hrs by CLSI M27-A2 procedure based assay
How it was run: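 Candida isolates were stored at –70°C as yeast suspensions and subcultured on potato dextrose or Sabouraud agar before use. Broth microdilution used DMSO drug stocks, with final well concentrations of 0.015–16 or 0.125–128 µg/ml depending on the azole. Plates were incubated at 35°C and read macroscopically at 48 h. MIC-2 was the lowest concentration giving a prominent turbidity decrease (~50% growth inhibition).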

Candida tropicalis = test: Antifungal activity against Candida tropicalis isolates after 48 hrs by CLSI M27-A2 procedure based assay; details: Candida tropicalis, 48 h; how it was run: as §1

Compound: OC(Cn1cncn1)(Cn1cncn1)c1ccc(F)cc1F [FLUCONAZOLE]
- MIC50 (Candida albicans): 0.25 µg/mL (≈ 0.816 µM)
- MIC90 (Candida albicans): 16 µg/mL (≈ 52.2 µM)
- MIC (Pichia kudriavzevii): 16 µg/mL (≈ 52.2 µM)
- MIC50 (Nakaseomyces glabratus): 16 µg/mL (≈ 52.2 µM)
- MIC90 (Nakaseomyces glabratus): 32 µg/mL (≈ 104 µM)
- MIC50 (Candida parapsilosis): 0.5 µg/mL (≈ 1.63 µM)
- MIC90 (Candida parapsilosis): 1 µg/mL (≈ 3.27 µM)
- MIC (Candida): 0.25 µg/mL (≈ 0.816 µM)
- MIC (Candida tropicalis): 0.25 µg/mL (≈ 0.816 µM)
- MIC50 (Candida tropicalis): 0.25 µg/mL (≈ 0.816 µM)
- MIC90 (Candida tropicalis): 2 µg/mL (≈ 6.53 µM)
